Active and inactive are the calls of the source. The rule behind the calls is not given here.
How the values were obtained:
[1] = system: RAW264.7; assay: Antiinflammatory activity in mouse RAW264.7 cells assessed as inhibition of LPS-induced TNFalpha production at 33.3 uM preincubated 2 hrs before LPS stimulation measured after 22 hrs by ELISA; assay type: functional
[2] = system: RAW264.7; assay: Cytotoxicity against mouse RAW264.7 cells assessed as cell viability at 10 to 100 uM after 24 hrs by MTS assay; assay type: cell-based; conditions: raw264.7, 24 h
Method in brief: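 RAW264.7 cells were seeded at 2 × 10^6 cells per well and grown to 80% confluency. They were then exposed to compound over a 10–100 μM gradient for 24 h, and viability was read colorimetrically by MTS.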

[3] = system: RAW264.7; assay: Antiinflammatory activity in mouse RAW264.7 cells assessed as inhibition of LPS-induced nitric oxide production at 33.3 uM preincubated 2 hrs before LPS stimulation measured after 22 hrs; assay type: functional
[4] = system: RAW264.7; assay: Antiinflammatory activity in mouse RAW264.7 cells assessed as inhibition of LPS-induced IL-1beta production preincubated 2 hrs before LPS stimulation measured after 22 hrs by ELISA; assay type: functional, cell-based
Method in brief: (§1)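 RAW 264.7 macrophages were pretreated for 2 h with compound across 0–80 μM, with hydrocortisone (20 μM) as control. LPS was then added for a further 22 h. IL-6 or IL-1β in the culture medium was quantified by ELISA.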

[5] = system: RAW264.7; assay: Antiinflammatory activity in mouse RAW264.7 cells assessed as inhibition of LPS-induced IL-6 production preincubated 2 hrs before LPS stimulation measured after 22 hrs by ELISA; assay type: functional, cell-based; method in brief: as §1
[6] = system: RAW264.7; assay: Antiinflammatory activity in mouse RAW264.7 cells assessed as inhibition of LPS-induced IL-6 production at 40 uM preincubated 2 hrs before LPS stimulation measured after 22 hrs by ELISA; assay type: functional; method in brief: as §1
[7] = system: RAW264.7; assay: Antiinflammatory activity in mouse RAW264.7 cells assessed as inhibition of LPS-induced IL-1beta production at 40 uM preincubated 2 hrs before LPS stimulation measured after 22 hrs by ELISA; assay type: functional; method in brief: as §1

| SMILES | inhibition at 33.3 µM [1] [%] | Activity [2] | inhibition at 33.3 µM [3] [%] | inhibition [4] | inhibition [5] | inhibition at 40 µM [6] [%] | inhibition at 40 µM [7] [%] |
| --- | --- | --- | --- | --- | --- | --- | --- |
| Cc1cc2c(c(=O)o1)C(=O)[C@@H]1[C@@H](C)[C@]3(O)CC(=O)C(C)(C)C(=O)[C@@]3(O)[C@@H](O)[C@@]1(C)O2 | < 35 | Non-toxic | < 35 | inactive | inactive |  |  |
| Cc1oc(=O)c2c(c1C)O[C@@]1(C)[C@H](C2=O)[C@@H](C)[C@]2(O)CC(=O)C(C)(C)C(=O)[C@@]2(O)[C@H]1O | < 35 | Non-toxic | < 35 | Dose-dependent effect | Dose-dependent effect | 43 | 42 |
| Cc1oc(=O)c2c(c1C)O[C@@]1(C)[C@@H]([C@@H](C)[C@]3(O)CC(=O)C(C)(C)C(=O)[C@@]3(O)[C@H]1O)[C@H]2O | < 35 | Non-toxic | < 35 | Dose-dependent effect | Dose-dependent effect | 69 | 47 |
| Cc1oc(=O)c2c(c1C)O[C@@]1(C)[C@H](C2)[C@@H](C)[C@]2(O)CC(=O)C(C)(C)C(=O)[C@@]2(O)[C@H]1O | < 35 | Non-toxic | < 35 | inactive | inactive |  |  |

Source: ChEMBL document CHEMBL3632582, “Aspertetranones A-D, Putative Meroterpenoids from the Marine Algal-Associated Fungus Aspergillus sp. ZL0-1b14” (J Nat Prod, 2015)
